# A selection: hits, their analogues and other compounds. The true share with any hit is near 2.7%.
# NR2E3 ag-1 – agonists of human NR2E3 nuclear receptor | inhibition of corepressor binding, % at 3.98 µM | AID 602229 | CHO-S Gal4-NCOR/VP16-NR2E3 two-hybrid, luciferase | 0.35% of 360,000 active;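 active means inhibition above the mean of all tested compounds plus 3 SD, cut at about 70% in these data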;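 further: 0% = DMSO with NR2E3 transfected cells and 100% = cells lacking NR2E3 construct; higher means lower luciferase signal from less NR2E3 corepressor binding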
# MC4R ag barr – human MC4R agonism via beta-arrestin. P32245. U2OS MC4R beta-arrestin complementation, luminescence; percent of melanotan II response, DMSO zero. activation, % at 8.9 µM. 0.98% of 360,000 active. AID 540308;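 active means activation above a per-plate cutoff, the mean activation of sample wells on that plate plus 3 SD, cut at about 8% in these data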
# NR2E3 ag-2 – activates human photoreceptor nuclear receptor NR2E3 | GST-NR2E3/biotin-RetCOR TR-FRET, 1536-well | Q9Y5X4 | 0.12% of 320,000 active | inhibition of corepressor binding, % at 4.78 µM | AID 2300;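 active means percent inhibition above the cutoff of mean plus 3 SD of all tested compounds, set per screening campaign, cut at about 20% in these data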;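 further: 0% = DMSO wells and 100% = biotin wells as full block of FRET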
#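 System: GST-NR2E3 and biotin-RetCOR proteins; probe or stimulus: 7 nM biotin-RetCOR; doses: compound at 4.8 µM, single dose; schedule: Compound–protein incubation for 5 h at 4 °C; detection: time-resolved FRET; read-out: percent inhibition; controls: biotin wells as high control, 0.6% DMSO wells as low control; format: 1536-well plates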
# NR1D1 modulator – Rev-erb alpha (human) modulation. P20393. Rev-erbα–FITC-DNA binding, fluorescence polarization, 90 min. activity, % at 10 µM. 0.79% of 370,000 active;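 active means activity above about 14%, limit read from the data; passing the limit was not always enough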;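 further: 0% = DMSO wells with 35 nM protein and 100% = DMSO wells with 750 nM protein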
# Target sequence (P20393 whole entry, looked up): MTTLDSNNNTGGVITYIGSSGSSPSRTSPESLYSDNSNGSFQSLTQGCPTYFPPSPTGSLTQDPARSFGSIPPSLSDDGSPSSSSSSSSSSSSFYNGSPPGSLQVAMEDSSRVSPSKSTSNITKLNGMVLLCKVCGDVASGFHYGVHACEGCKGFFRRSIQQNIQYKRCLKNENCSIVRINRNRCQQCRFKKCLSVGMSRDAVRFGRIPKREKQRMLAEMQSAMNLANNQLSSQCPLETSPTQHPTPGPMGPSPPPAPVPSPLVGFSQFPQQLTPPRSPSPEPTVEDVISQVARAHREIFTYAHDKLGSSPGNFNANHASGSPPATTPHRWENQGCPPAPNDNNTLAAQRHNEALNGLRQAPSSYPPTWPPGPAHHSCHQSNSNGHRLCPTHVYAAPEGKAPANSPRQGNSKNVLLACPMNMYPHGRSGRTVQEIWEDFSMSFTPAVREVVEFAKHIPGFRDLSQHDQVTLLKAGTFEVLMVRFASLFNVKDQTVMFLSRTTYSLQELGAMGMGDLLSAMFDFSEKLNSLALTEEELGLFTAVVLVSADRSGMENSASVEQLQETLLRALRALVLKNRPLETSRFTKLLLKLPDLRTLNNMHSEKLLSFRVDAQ
# MC4R antagonist – antagonists of human melanocortin 4 receptor (MC4R) | MC4R-expressing cells, MTII-stimulated cAMP, LANCE TR-FRET | 0.48% of 360,000 active | inhibition, % at 6.5 µM | P32245;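 active means inhibition above its plate's cutoff, the mean of tested wells on that plate plus 3 SD, cut at about 29% in these data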;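 further: 0% = Melanotan II alone and 100% = Melanotan II plus saturating MCL0020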
#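 Assay system: U2OS-MC4R stable cell line; Also added: Melanotan II; Technique: Eu-cAMP/anti-cAMP TR-FRET, emission 671 nm; Times: 30-min compound, 1-h challenge, 1-h detection, room temperature.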
# PG9 Ab binder – small molecules binding HIV-1 gp120 antibody PG9. TR-FRET gp120-PG9 antibody binding. inhibition, % at 6.7 µM. 0.43% of 360,000 active; in the data active means inhibition above about 8.5%
# MC4R barr ag – human MC4R beta-arrestin agonism confirmation; activation, % at 8.9 µM; 31% of 2,400 active; U2OS MC4R beta-arrestin recruitment, luminescence; scaled DMSO 0%, Melanotan II 100%; shares compounds with MC4R ag barr;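 active means mean activation across replicates above the hit cutoff set in the earlier primary screen, cut at about 8% in these data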
# MOR-DOR barr ag – counter-screen for MC4R agonists: agonists of mu-delta opioid heterodimer; shares compounds with MC4R ag barr; U2OS PathHunter beta-arrestin, beta-gal luminescence; percent of deltorphin B response, DMSO zero; activation, % at 9.2 µM; 5.8% of 2,400 active;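 active means mean activation across replicates exceeds the hit threshold derived in the earlier primary screen, cut at about 18% in these data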;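 further: 100% = deltorphin B at 0.9 µM final and 0% = DMSO alone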
# NR2E3 ag confirm – NR2E3 agonism confirmed in two-hybrid assay. shares compounds with NR2E3 ag-1. CHO-S mammalian two-hybrid NR2E3-NCOR, luciferase luminescence. inhibition, % at 3.98 µM. 51% of 2,300 active. AID 624378;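 active means average inhibition above a cutoff equal to the mean inhibition of all tested compounds plus one SD, cut at about 70% in these data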;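 further: 0% = DMSO in NR2E3 cells and 100% = DMSO in cells lacking NR2E3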
# GAL4-VP16 luc – GAL4-VP16 reporter inhibition in NR2E3 agonist counterscreen | shares compounds with NR2E3 ag-1 | CHO-S GAL4-VP16 luciferase reporter, luminescence | inhibition, % at 3.98 µM | 29% of 2,300 active | AID 624379;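 active means mean inhibition above a cutoff equal to the average over all tested compounds plus one standard deviation, cut at about 70% in these data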;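 further: luciferase from a UAS reporter driven by GAL4-VP16 transactivation; 0% = DMSO with VP16-transfected cells and 100% = DMSO with cells lacking VP16; higher means less reporter light so more repression of VP16 activity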
# PG9 bind confirm – confirmation of small molecules binding HIV-1 gp120 antibody PG9 | shares compounds with PG9 Ab binder | inhibition, % at 6.7 µM | TR-FRET PG9 antibody binding, biochemical | 90% of 1,500 active; in the data active means inhibition above about 9%
# PGV04 counter – PGV04 control antibody binding, counter-screen; inhibition, % at 6.7 µM; TR-FRET PGV04 antibody-gp120 binding, biochemical; 95% of 1,500 active; shares compounds with PG9 Ab binder; in the data active means inhibition above about 9.5%
# NR1D1 mod conf – confirmation of modulators of human Rev-erb alpha DNA binding | shares compounds with NR1D1 modulator | Rev-erb alpha FITC-DNA binding, fluorescence polarization, 90 min | activation, % at 25 µM | 61% of 3,000 active | AID 1259319;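 active means activation at or above a set limit, or at least 3 SD above the negative control mean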;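 further: 0% = 35 nM protein with DMSO and 100% = 750 nM protein high control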
# RORg DNA counter – RORgamma DNA-binding activity, dose-response counter-screen. shares compounds with NR1D1 modulator. purified RORgamma protein-FITC-DNA binding, fluorescence polarization. IC50, µM. 8% of 910 active. AID 1259320;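 active means Compounds whose fitted half-maximal concentration for disrupting protein-DNA binding is below 10 micromolar; the record names Rev-erb in its text, so the target is in doubt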
# * hit, by the source's call; i = inactive; / = no result shown.
SMILES,NR2E3 ag-1,MC4R ag barr,NR2E3 ag-2,NR1D1 modulator,MC4R antagonist,PG9 Ab binder,MC4R barr ag,MOR-DOR barr ag,NR1D1 mod conf,RORg DNA counter,others
NC(=O)c1cc2cc(Cc3ccccc3Cl)ccc2oc1=O,-7,11*,2,20*,-6,4,-2,6,17,/,
CC(=O)c1sc(NC(=O)CCCOc2ccc(Cl)cc2)nc1C,-18,11*,-53,15*,-6,6,2,2,12,/,
O=C1c2ccccc2C(c2nnnn2Cc2ccccc2)N1Cc1ccc(F)cc1 (centres undefined),-15,/,/,-3,/,0,/,/,/,/,
C=CCN(c1ccccc1)S(=O)(=O)c1cccc(C(=O)N2CCN(c3ncccn3)CC2)c1,0,-2,0,-2,14,0,/,/,/,/,
COc1ccccc1C(=O)Nc1ccc2oc(-c3ccc(F)cc3)nc2c1,-26,18*,-1,36*,4,0,6,2,33*,i,
Cc1sc2nc(SCC(=O)NCc3ccco3)n(CCc3ccccc3)c(=O)c2c1C,-9,48*,4,61*,4,28*,0,38*,62*,i,PG9 bind confirm=30*;PGV04 counter=34*
COc1cccc(Nc2nc(-c3ccccc3O)nc3ccccc23)c1,-36,17*,1,155*,9,1,1,4,96*,>40,
Cc1cc(C)cc(NC(=O)CCc2nc3sc4c(c3c(=O)[nH]2)CCCC4)c1,84*,13*,1,30*,10,11*,5,3,8,/,NR2E3 ag confirm=96*;GAL4-VP16 luc=16;PG9 bind confirm=17*;PGV04 counter=23*
O=C(COC(=O)c1ccc2ccccc2c1)Nc1ncc(C(F)(F)F)cc1Cl,-1,10*,3,34*,3,15*,6,4,13,/,PG9 bind confirm=18*;PGV04 counter=27*
CCc1ccc(NC(=O)CSc2nnc(-c3n[nH]c4ccccc34)n2-c2ccccc2)cc1,-3,10*,0,34*,4,9.8*,5,9,38*,>40,PG9 bind confirm=15*;PGV04 counter=24*
CSc1ccc(-c2nc(CSCC(=O)N3CCOCC3)c(C)o2)cc1,-32,0,-2,-5,5,1,/,/,/,/,
Nc1cc(S(=O)(=O)Nc2cc(Cl)ccc2Cl)ccc1N1CCOCC1,53,2,-3,3,-4,-1,/,/,/,/,NR2E3 ag confirm=38;GAL4-VP16 luc=47
O=C(O)CSc1nc2ccccc2s1,8,2,1,-7,-4,-2,/,/,/,/,
Cc1ccc(C)c(NC(=S)NCC(c2ccccc2)N(C)C)c1 (centres undefined),58,-1,-2,1,2,0,/,/,/,/,NR2E3 ag confirm=-14;GAL4-VP16 luc=-1
CCOc1ccc(-c2nc(CSCC(=O)NCCCN3CCCC3=O)c(C)o2)cc1,60,-2,0,-2,2,-1,/,/,/,/,NR2E3 ag confirm=64;GAL4-VP16 luc=36
Cc1ccc(S(=O)(=O)N2CCCCC2C(=O)N2CCN(c3ccccc3F)CC2)cc1 (centres undefined),-19,0,3,-2,7,0,/,/,/,/,
CCN(CC)c1ccc2cc(C(=O)NCc3ccc(F)cc3)c(=N)oc2c1,-11,13*,-2,40*,22,-3,1,7,32*,>40,
CCCCn1c(SC(C)C(N)=O)nc2cc(C(=O)OC)ccc2c1=O (centres undefined),-9,0,3,-5,2,-2,/,/,/,/,
Cc1nc2c(ccc3nc(NC(=O)c4ccc5c(c4)OCCO5)sc32)s1,-156,11*,6,56*,6,1,-3,5,27*,/,
CCN1/C(=C/c2ccc3cc(C)ccc3[n+]2CC)Sc2cc(C)c(C)cc21,90*,29*,/,20*,-11,-9,79*,11,22*,/,NR2E3 ag confirm=99*;GAL4-VP16 luc=87*
Cc1ccccc1OCC(=O)Nc1cccc2nsnc12,-4,11*,-1,105*,3,2,0,3,55*,i,
COc1cc(-c2cc(-c3ccccc3)nc(SCC(=O)Nc3nccs3)c2C#N)cc(OC)c1OC,11,11*,9,72*,-12,-2,5,3,15,/,
c1ccc(Cc2nnc3sc(-c4cccnc4)nn23)cc1,3,0,2,2,0,1,/,/,/,/,

# Screening data: PubChem, several laboratories
